Measurements taken from ChEMBL document CHEMBL1125107, “Cephalosporin 3'-quinolone esters with a dual mode of action” (J Med Chem, 1990).
In brackets after ≈: the same amount, converted by molar mass.

Assays:
Format in all cases: functional
Pseudomonas aeruginosa [1] = assay: Evaluated for the minimum inhibitory concentration against Pseudomonas aeruginosa ATCC 27853
Procedure, shortened: (§1)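 MIC by serial 2-fold dilution in Mueller-Hinton broth; results given as minimum inhibitory concentrations (nmol/mL).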

Pseudomonas aeruginosa [2] = assay: Evaluated for the minimum inhibitory concentration against Pseudomonas aeruginosa 18S/H ( Class Id beta-lactamase overproducer); procedure, shortened: as §1
Proteus vulgaris [3] = assay: Minimum inhibitory concentration against Proteus vulgaris 1028 BC (Class Ic beta-lactamase overproducer)
Procedure, shortened: (§2)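 Broth MIC determination: serial 2-fold dilutions in Mueller-Hinton broth by standard methodology; the lowest concentration inhibiting growth is reported as the MIC, in nmol/mL.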

Streptococcus pneumoniae [4] = assay: Minimum inhibitory concentration against Streptococcus pneumoniae 6301; procedure, shortened: as §2
Streptococcus pyogenes [5] = assay: Minimum inhibitory concentration against Streptococcus pyogenes 4; procedure, shortened: as §2
Staphylococcus aureus [6] = assay: Minimum inhibitory concentration against Staphylococcus aureus 95 (Methicillin-resistant, high-level beta-lactamase producer)
Procedure, shortened: (§3)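 Serial 2-fold broth dilution in Mueller-Hinton broth, run by standard methodology; read-out is the minimum inhibitory concentration (MIC).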

Pseudomonas aeruginosa [7] = assay: Minimum inhibitory concentration against Pseudomonas aeruginosa ATCC 27853; procedure, shortened: as §2
Proteus vulgaris [8] = assay: Evaluated for the minimum inhibitory concentration against Proteus vulgaris 1028 BC (Class Ic beta-lactamase overproducer; procedure, shortened: as §1
Pseudomonas aeruginosa [9] = assay: Evaluated for the minimum inhibitory concentration against Pseudomonas aeruginosa 18S/H (Class Id beta-lactamase overproducer); procedure, shortened: as §1
Staphylococcus aureus [10] = assay: Evaluated for the minimum inhibitory concentration against Staphylococcus aureus 1059B ( inducible, high level beta-lactamase producer); procedure, shortened: as §3
Escherichia coli [11] = assay: Evaluated for in Vitro activity against Escherichia coli DC-O; procedure, shortened: as §1
Micrococcus luteus = assay: Evaluated for in Vitro activity against Micrococcus luteus PCI; procedure, shortened: as §1
Streptococcus pneumoniae [12] = assay: Evaluated for in Vitro activity against Streptococcus pneumoniae 6301; procedure, shortened: as §1
Staphylococcus aureus [13] = assay: Evaluated for the minimum inhibitory concentration against Staphylococcus aureus 95 (Methicillin-resistant, high-level beta-lactamase producer); procedure, shortened: as §3
Proteus mirabilis = assay: In vitro antibacterial activity was determined against Proteus mirabilis 90; procedure, shortened: as §1
Staphylococcus aureus [14] = assay: In vitro antibacterial activity was determined against Staphylococcus aureus 1059B ( inducible, high level beta-lactamase producer); procedure, shortened: as §2
Streptococcus pneumoniae [15] = assay: In vitro antibacterial activity was determined against Streptococcus pneumoniae 6301; procedure, shortened: as §2
Streptococcus pyogenes [16] = assay: In vitro antibacterial activity was determined against Streptococcus pyogenes 4; procedure, shortened: as §2
Escherichia coli [17] = assay: Evaluated for the minimum inhibitory concentration against Escherichia coli UB 1005; procedure, shortened: as §1
Escherichia coli [18] = assay: Evaluated for the in vivo activity in mice against Escherichia coli 257
Streptococcus pyogenes [19] = assay: Evaluated for the in vivo activity in mice against streptococcus pyogenes 4
Citrobacter freundii = assay: In vitro antibacterial activity was determined against Citrobacter freundii BS-16; procedure, shortened: as §1
Enterobacter cloacae [20] = assay: In vitro antibacterial activity was determined against Enterobacter cloacae P99 (Class Ia beta-lactamase overproducer); procedure, shortened: as §1
Escherichia coli [21] = assay: In vitro antibacterial activity was determined against Escherichia coli TEM-1 (TEM-1 (class IIIa) beta-lactamase producer); procedure, shortened: as §1
Proteus vulgaris [22] = assay: In vitro antibacterial activity was determined against Proteus vulgaris 1028 BC (Class Ic beta-lactamase overproducer; procedure, shortened: as §1
Serratia marcescens = assay: In vitro antibacterial activity was determined against Serratia marcescens 1071; procedure, shortened: as §2
Staphylococcus aureus [23] = assay: In vitro antibacterial activity was determined against Staphylococcus aureus 1059B (inducible, high level beta-lactamase producer); procedure, shortened: as §3
Staphylococcus aureus [24] = assay: In vitro antibacterial activity was determined against Staphylococcus aureus ATCC 29213 (inducible, low level beta-lactamase producer); procedure, shortened: as §3
Pseudomonas aeruginosa [25] = assay: In vitro antibacterial activity was determined against Pseudomonas aeruginosa 18S/H (Class Id beta-lactamase overproducer); procedure, shortened: as §2
Enterococcus faecalis = assay: In vitro antibacterial activity was determined against Enterococcus faecalis ATCC 29212; procedure, shortened: as §1
Staphylococcus aureus [26] = assay: In vitro antibacterial activity was determined against Staphylococcus aureus 95 (Methicillin-resistant, high-level beta-lactamase producer); procedure, shortened: as §3
Escherichia coli [27] = assay: Evaluated for the minimum inhibitory concentration against Escherichia coli TEM-1; procedure, shortened: as §3
Enterobacter cloacae [28] = assay: Evaluated for the minimum inhibitory concentration against Enterobacter cloacae P99; procedure, shortened: as §3
Proteus vulgaris [29] = assay: Evaluated for the minimum inhibitory concentration against Proteus vulgaris 1028 BC; procedure, shortened: as §3

Structure (SMILES) | MIC (Proteus vulgaris [3]) [µg/mL] | MIC (Streptococcus pneumoniae [4]) [µg/mL] | MIC (Streptococcus pyogenes [5]) [µg/mL] | MIC (Staphylococcus aureus [6]) [µg/mL] | MIC (Pseudomonas aeruginosa [7]) [µg/mL] | MIC (Proteus vulgaris [8]) [µg/mL] | MIC (Pseudomonas aeruginosa [9]) [µg/mL] | further results
CCN1CCN(C(=O)NC(C(=O)N[C@@H]2C(=O)N3C(C(=O)O)=C(COC(=O)c4cn(CC)c5cc(N6CCSCC6)c(F)cc5c4=O)CSC23)c2ccccc2)C(=O)C1=O (some centres not stated) | 64 (≈ 75.3 µM) | 0.125 (≈ 0.147 µM) | 0.016 (≈ 0.0188 µM) | 1 (≈ 1.18 µM) |  |  |  | MIC (Pseudomonas aeruginosa [1]): 64 µg/mL (≈ 75.3 µM); MIC (Pseudomonas aeruginosa [2]): 32 µg/mL (≈ 37.7 µM)
CCn1cc(C(=O)OCC2=C(C(=O)O)N3C(=O)[C@@H](NC(=O)/C(=N/OC)c4csc(N)n4)C3SC2)c(=O)c2cc3c(cc21)OCO3 (some centres not stated) |  |  |  | 4 (≈ 6.09 µM) | 128 (≈ 195 µM) | 0.25 (≈ 0.381 µM) | 16 (≈ 24.4 µM) | 
CN1CCN(c2c(F)cc3c(=O)c(C(=O)OCC4=C(C(=O)O)N5C(=O)[C@@H](NC(=O)/C(=N/OC(C)(C)C(=O)O)c6csc(N)n6)C5SC4)cn(CCF)c3c2F)CC1 (some centres not stated) |  | 0.5 (≈ 0.597 µM) | 0.5 (≈ 0.597 µM) | 4 (≈ 4.78 µM) | 8 (≈ 9.56 µM) | 0.5 (≈ 0.597 µM) | > 128 | 
CCn1cc(C(=O)OCC2=C(C(=O)O)N3C(=O)[C@@H](NC(=O)COc4ccccc4)C3SC2)c(=O)c2cc(F)c(N3CCSCC3)cc21 (some centres not stated) | 1 (≈ 1.46 µM) | 2 (≈ 2.93 µM) | 4 (≈ 5.86 µM) | 0.5 (≈ 0.732 µM) | 128 (≈ 187 µM) |  | 64 (≈ 93.7 µM) | MIC (Staphylococcus aureus [10]): 0.25 µg/mL (≈ 0.366 µM)
CO/N=C(/C(=O)N[C@@H]1C(=O)N2C(C(=O)O)=C(CO)CSC12)c1csc(N)n1 (some centres not stated) |  |  |  |  |  |  |  | MIC (Escherichia coli [11]): 0.597 µM (≈ 0.247 µg/mL); MIC (Micrococcus luteus): 0.597 µM (≈ 0.247 µg/mL); MIC (Streptococcus pneumoniae [12]): 0.0746 µM (≈ 0.0308 µg/mL)
CCn1cc(C(=O)OCC2=C(C(=O)O)N3C(=O)[C@@H](NC(=O)/C(=N/OC)c4csc(N)n4)C3SC2)c(=O)c2ccc(C)nc21 (some centres not stated) | 4 (≈ 6.37 µM) |  |  | 8 (≈ 12.7 µM) | > 128 |  | 64 (≈ 102 µM) | 
CN1CCN(c2c(F)cc3c(=O)c(C(=O)OCC4=C(C(=O)O)N5C(=O)[C@@H](NC(=O)/C(=N/OCC(=O)O)c6csc(N)n6)C5SC4)cn(CCF)c3c2F)CC1 (some centres not stated) |  | 0.5 (≈ 0.618 µM) | 0.5 (≈ 0.618 µM) |  | 32 (≈ 39.6 µM) | 0.25 (≈ 0.309 µM) |  | MIC (Pseudomonas aeruginosa [2]): 4 µg/mL (≈ 4.95 µM); MIC (Staphylococcus aureus [13]): 1 µg/mL (≈ 1.24 µM)
CCn1cc(C(=O)OCC2=C(C(=O)O)N3C(=O)[C@@H](NC(=O)COc4ccccc4)C3SC2)c(=O)c2ccc(C)nc21 (some centres not stated) |  |  |  |  |  |  |  | MIC (Proteus mirabilis): 32 µg/mL (≈ 55.3 µM); MIC (Staphylococcus aureus [14]): 0.5 µg/mL (≈ 0.864 µM); MIC (Streptococcus pneumoniae [15]): < 0.008 µg/mL; MIC (Streptococcus pyogenes [16]): 0.063 µg/mL (≈ 0.109 µM)
CO/N=C(\C(=O)N[C@@H]1C(=O)N2C(C(=O)O)=C(COC(C)=O)CS[C@H]12)c1csc(N)n1 [CEFOTAXIME] |  | 0.016 (≈ 0.0351 µM) | < 0.008 | 32 (≈ 70.3 µM) | 64 (≈ 141 µM) | 16 (≈ 35.1 µM) | 128 (≈ 281 µM) | MIC (Escherichia coli [17]): 0.06 µg/mL (≈ 0.132 µM); ED50 (Escherichia coli [18]): 1.7 mg/kg; ED50 (Streptococcus pyogenes [19]): 5.2 mg/kg
CCn1cc(C(=O)O)c(=O)c2cc(F)c(-n3cccc3)cc21 [IRLOXACIN] |  |  |  |  |  |  |  | MIC (Citrobacter freundii): 64 µg/mL (≈ 213 µM); MIC (Enterobacter cloacae [20]): 0.5 µg/mL (≈ 1.67 µM); MIC (Escherichia coli [21]): 1 µg/mL (≈ 3.33 µM); MIC (Proteus mirabilis): 64 µg/mL (≈ 213 µM); MIC (Proteus vulgaris [22]): 0.5 µg/mL (≈ 1.67 µM); MIC (Serratia marcescens): 0.5 µg/mL (≈ 1.67 µM); MIC (Staphylococcus aureus [23]): 0.125 µg/mL (≈ 0.416 µM); MIC (Staphylococcus aureus [24]): 0.125 µg/mL (≈ 0.416 µM); MIC (Streptococcus pneumoniae [15]): 16 µg/mL (≈ 53.3 µM); MIC (Streptococcus pyogenes [16]): > 128 µg/mL; MIC (Pseudomonas aeruginosa [25]): 64 µg/mL (≈ 213 µM); MIC (Enterococcus faecalis): 2 µg/mL (≈ 6.66 µM); MIC (Staphylococcus aureus [26]): 0.125 µg/mL (≈ 0.416 µM)
CCn1cc(C(=O)O)c(=O)c2ccc(C)nc21 [NALIDIXIC ACID] | 2 (≈ 8.61 µM) | 128 (≈ 551 µM) | 128 (≈ 551 µM) | 8 (≈ 34.4 µM) | 128 (≈ 551 µM) |  | 32 (≈ 138 µM) | MIC (Escherichia coli [27]): 4 µg/mL (≈ 17.2 µM)
CCn1cc(C(=O)O)c(=O)c2cc3c(cc21)OCO3 [OXOLINIC ACID] |  | > 128 | > 128 | 2 (≈ 7.66 µM) | 64 (≈ 245 µM) |  |  | MIC (Enterobacter cloacae [28]): 0.5 µg/mL (≈ 1.91 µM); MIC (Escherichia coli [27]): 0.25 µg/mL (≈ 0.957 µM); MIC (Proteus vulgaris [29]): 0.063 µg/mL (≈ 0.241 µM); MIC (Pseudomonas aeruginosa [2]): 4 µg/mL (≈ 15.3 µM)
